These results are taken from ChEMBL document CHEMBL1124972, “Antiatherosclerotic agents. A structurally novel bivalent inhibitor of acylCoA:cholesterol O-acyltransferase with systemic activity” (J Med Chem, 1990).

Broadly, the IC50 is the concentration needed to halve the response being measured. A lower IC50 goes with greater potency in that assay. For orientation: inhibition means the share of the control response that was lost under treatment. Lower therefore signals little suppression.

Experiment [1] concerns the target T1, Acyl-CoA:cholesterol acyltransferase (Oryctolagus cuniculus, UniProt Q95214).
T1 sequence (Q95214 whole entry): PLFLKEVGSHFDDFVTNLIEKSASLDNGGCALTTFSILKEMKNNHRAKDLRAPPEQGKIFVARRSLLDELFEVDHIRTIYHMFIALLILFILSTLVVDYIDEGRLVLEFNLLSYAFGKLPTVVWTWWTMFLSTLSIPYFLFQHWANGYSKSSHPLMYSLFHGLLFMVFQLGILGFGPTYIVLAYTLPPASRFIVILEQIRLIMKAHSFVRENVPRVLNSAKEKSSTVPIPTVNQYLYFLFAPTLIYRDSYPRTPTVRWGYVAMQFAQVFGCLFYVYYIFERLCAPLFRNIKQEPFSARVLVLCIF
As to the kind of experiment: In vitro inhibitory activity against Acyl coenzyme A:cholesterol acyltransferase; a = inactive. A digest of the protocol:
(§1)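 Cellular assay: Fu5AH cells cultured with [³H]cholesterol-labeled hyperlipemic plasma lipoproteins; inhibition of [³H]cholesteryl ester synthesis and accumulation measured; IC50 given in μg/mL.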

The target in experiment [2] is T1, Acyl-CoA:cholesterol acyltransferase. As to the kind of experiment: In vitro inhibitory activity against Acyl coenzyme A:cholesterol acyltransferase. In outline: as §1
Experiment [3] addresses T2, Acyl-CoA:cholesterol acyltransferase (Oryctolagus cuniculus) (UniProt Q95214).
T2 sequence (whole entry): T1 sequence (Q95214 whole entry)
The experiment is described as follows: In vitro inhibitory activity against Acyl coenzyme A:cholesterol acyltransferase at a concentration of 5 ug/mL.

Experiment [4] deals with Oryctolagus cuniculus. The experiment is described as follows: Tested in vivo for plasma cholesterol levels in Netherland Dwarf rabbit. In kind it is functional, organism-based. In outline:
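Netherland Dwarf rabbits fed cholesterol-containing atherogenic diet, with test agent at 50 mg/kg; plasma total cholesterol in mg/dL measured, alongside aortic lesion surface involvement; means ±SEM of 8 animals per group.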

In experiment [5] the test system is Rattus norvegicus. As to the kind of experiment: Tested for plasma cholesterol levels against rat after 2.5 hours of oral administration. In kind it is functional, organism-based. In outline: (§2)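 Male Sprague-Dawley rats (4 per group) intubated orally with 0.6 mL suspension of 1 μCi [4-14C]cholesterol (53 Ci/Mol), corn oil, ethanol, DMSO and 1 mg cholesterol, with or without test agent at 30 mg/kg. Two rats per group bled by cardiac puncture at 2.5 and 6 h; plasma [14C]cholesterol measured as dpm/mL; mean of two animals.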

The target in experiment [6] is T2, Acyl-CoA:cholesterol acyltransferase (Oryctolagus cuniculus). As to the kind of experiment: Reduction of ACAT activity after treatment was measured in rabbit aorta. The class given is functional, tissue-based. In outline: (§3)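 Rabbits given 10-day cholesterol feeding to raise arterial ACAT, then dosed orally at 50 mg kg⁻¹ day⁻¹ for 6 days; aortas excised, incubated in vitro with [1-14C]oleate for 3 h; ACAT activity as cholesteryl [14C]oleate formed, dpm/100 mg wet weight aorta; means of 2 animals per group.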

Experiment [7] concerns Rattus norvegicus. The experiment is described as follows: Tested for plasma cholesterol levels against rat after 6.0 hours of oral administration. In kind it is functional, organism-based. A digest of the protocol: as §2
Experiment [8] deals with Sterol O-acyltransferase 1 (Rattus norvegicus). As to the kind of experiment: Reduction of ACAT activity after treatment was measured in rat liver.
Experiment [9] has as its target T2, Acyl-CoA:cholesterol acyltransferase (Oryctolagus cuniculus). As to the kind of experiment: Arterial Acyl coenzyme A:cholesterol acyltransferase activity was measured in vitro in rabbit aorta after administration of 50 mg/Kg. In kind it is functional, organism-based. A digest of the protocol:
as §3

The subject of experiment [10] is Oryctolagus cuniculus. As to the kind of experiment: Tested in vivo for atheromatous lesion development in Netherland Dwarf rabbit. The class given is functional. A digest of the protocol: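 Netherland Dwarf rabbits on cholesterol-containing atherogenic diet, dosed at 50 mg/kg; aortic lesion formation scored as % surface involvement, with plasma total cholesterol (mg/dL); means (±SEM) of 8 animals per group.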

For experiment [11], the target named is T3, Sterol O-acyltransferase 1 (Rattus norvegicus) (UniProt O70536).
T3 sequence (whole entry): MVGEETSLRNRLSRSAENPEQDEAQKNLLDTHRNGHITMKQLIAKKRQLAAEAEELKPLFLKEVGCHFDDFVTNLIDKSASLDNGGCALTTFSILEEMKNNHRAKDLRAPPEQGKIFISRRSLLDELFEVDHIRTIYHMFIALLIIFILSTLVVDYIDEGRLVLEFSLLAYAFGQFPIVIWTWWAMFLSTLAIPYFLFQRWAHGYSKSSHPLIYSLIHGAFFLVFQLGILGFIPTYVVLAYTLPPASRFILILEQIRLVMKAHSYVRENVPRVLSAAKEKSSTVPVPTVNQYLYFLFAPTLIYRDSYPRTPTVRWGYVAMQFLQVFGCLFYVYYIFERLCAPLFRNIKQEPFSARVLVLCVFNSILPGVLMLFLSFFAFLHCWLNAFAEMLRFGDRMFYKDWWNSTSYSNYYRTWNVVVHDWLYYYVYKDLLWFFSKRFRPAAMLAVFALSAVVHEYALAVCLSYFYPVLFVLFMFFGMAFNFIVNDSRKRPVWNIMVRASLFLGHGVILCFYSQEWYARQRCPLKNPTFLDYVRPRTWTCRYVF
As to the kind of experiment: ACAT inhibitory activity was measured in rat liver after administration of 30 mg/Kg. In kind it is functional, organism-based. In outline:
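Male Sprague-Dawley rats (435-460 g) fed Purina chow with compound in diet (calculated 30 mg kg⁻¹ day⁻¹) for 8 days; liver minces incubated in vitro with [1-14C]oleate for 90 min; ACAT activity read as cholesteryl [14C]oleate formed, dpm/100 mg wet weight; means of 2 animals per group.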

Consider `COc1c2occc2c(O)c2c(=O)cc(CN3CCC(CCC4CCN(Cc5cc(=O)c6c(O)c7ccoc7c(OC)c6o5)CC4)CC3)oc12`, for which, in experiment [1], the IC50 entry is listed as “Not Active”.

As to `COc1c2c(c(OC)c3c(=O)cc(CN4CCC(CCC5CCN(Cc6cc(=O)c7c(OC)c8c(c(OC)c7o6)OCC8)CC5)CC4)oc13)CCO2`, the IC50 in experiment [2] was 4.19 µM.

In turn, `COc1c2occc2c(OC)c2c(=O)cc(CN3CCN(CC(O)CN4CCN(Cc5cc(=O)c6c(OC)c7ccoc7c(OC)c6o5)CC4)CC3)oc12` returned an inhibition in experiment [3] of 7%.

For the molecule `COc1c2occc2c(OC)c2c(=O)cc(CN3CCC(C4CCN(Cc5cc(=O)c6c(OC)c7ccoc7c(OC)c6o5)CC4)CC3)oc12`, in experiment [3], the inhibition came out at 0%.

`COc1c2occc2c(OC)c2c(=O)cc(CN3CCC(CCCC4CCN(Cc5cc(=O)c6c(OC)c7ccoc7c(OC)c6o5)CC4)CC3)oc12` gave an IC50 in [2] of 5.78 µM.

Consider `COc1c2occ(F)c2c(OC)c2c(=O)cc(CN3CCC(CCC4CCN(Cc5cc(=O)c6c(OC)c7c(F)coc7c(OC)c6o5)CC4)CC3)oc12`, for which the IC50 in experiment [2] was under 13.4 µM.

For the molecule `COc1c2occc2c(OC)c2c(=O)cc(CN3CCC(CCC4CCN(Cc5cc(=O)c6c(OC)c7ccoc7c(OC)c6o5)CC4)CC3)oc12`, in [4], the Plasma total cholesterol was 271 mg/dL. The results for the Plasma [14C] cholesterol in [5] and in [7] were 818 dpm/mL and 3880 dpm/mL, respectively. The Reduction in experiment [6] stood at 42%; in experiment [8], 62%. The ACAT activity (dpm/100 mg wet wt) in experiment [9] worked out at 305; in experiment [11] it was 535. The molecule also displayed a Surface involvement in experiment [10] of under 10%. The molecule further showed an IC50 in experiment [2] of 1.12 µM.

In turn, `COc1c2occc2c(OC)c2c(=O)cc(CN3CCN(CCN4CCN(Cc5cc(=O)c6c(OC)c7ccoc7c(OC)c6o5)CC4)CC3)oc12` yielded an inhibition in experiment [3] of 5%.
